Bioassay records as filed in PubChem.
MsrA inhibitor: bovine MsrA inhibition; 0.75% of 360,000 active; purified bovine MsrA, absorbance read-out; inhibition, % at 15.5 µM; AID 651718; in the data active = inhibition above about 4.5%;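 also: 0% = vehicle wells with enzyme and 100% = reference inhibitor wells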
p-CIP stab down: p/CIP protein destabilization; decrease of EGFP signal, % at 10 µM; Q05BA5; 0.01% of 290,000 active; F442A p/CIP-EGFP cells, EGFP fluorescence, 16 h;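 active = EGFP signal decrease of at least 30% at 10 µM or well 3 SD below plate mean, unless failing retest; inactive = the rest, including hits failing retest or dose response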
MsrA act: bovine methionine sulfoxide reductase A activation; purified bovine MsrA, absorbance read-out; activation, % at 10.6 µM; 0.3% of 360,000 active; in the data active = activation above about 7.5%;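 also: 0% = vehicle and 100% = reference activator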
MT1-MMP act inh: blocks activation of human MT1-MMP; HT1080 RFP-PRO-GFP cells, GFP/RFP ratio fluorescence, overnight; percent of plate control window, DMSO zero; GFP/RFP ratio change, % at 20 µM; 0.061% of 360,000 active;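 active = GFP/RFP ratio change of at least 30% with cell ATP level not reduced by more than half and red fluorescence within 50% of control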
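Assay system – RFP-PRO-GFP reporter HT1080 cells · Compound dosing – single dose of 20 µM compound, 1% DMSO final · Incubation – overnight compound exposure at 37 °C · Measure – GFP/RFP fluorescence ratio · Benchmarks – DMSO wells and RFP-L50D-GFP cells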
SKN-1 inh: inhibitors of C. elegans SKN-1 | C. elegans VP596 Pgst-4::GFP/RFP ratio, acrylamide-induced, 24 h | inhibition, % at 21.8 µM | 0.49% of 360,000 active | AID 624304;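 active = interference check ratio from 0.5 to 1.5 plus GFP to RFP signal ratio inhibition reaching or exceeding a fixed threshold, cut at about 30% in these data, passing the limit was not always enough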
An asterisk follows results filed as active. Most compounds without a hit are left out; they make up all but 1.6% or so of the library.

What do the screens show for `CCCCNC(=O)COC(=O)c1cc(S(=O)(=O)N2CCCCCC2)ccc1OC`?
MsrA inhibitor: -1; p-CIP stab down: -3; MsrA act: -3; MT1-MMP act inh: -3; SKN-1 inh: 40*

What do the screens show for `Fc1ccc2nc(-c3ccc(CN4CCC(c5nc6ccccc6[nH]5)CC4)cc3)c(-c3ccccc3)nc2c1`?
MsrA inhibitor: 2

How did CC(=O)N1CCN(c2ccc(N3CCN(C(C)=O)[C@@H](C)C3)c(C)c2)[C@@H](C)C1 do in these assays?
MsrA inhibitor: 0

How did CCC(C)(C)NC(=O)c1ccc(Sc2nncn2C)c([N+](=O)[O-])c1 do in these assays?
MsrA inhibitor: 1; p-CIP stab down: -11; MsrA act: 1; MT1-MMP act inh: 3; SKN-1 inh: 14

How did COC(=O)C1=C(C)N(C)C(=NCc2ccccc2C(F)(F)F)NC1c1ccc(F)cc1 (stereo not drawn) do in these assays?
MsrA inhibitor: 0

Results for CC(C)C(OC(=O)C1=Cc2ccccc2OC1)C(=O)NC1CCCC1 (stereo not drawn) ?
MsrA inhibitor: 0; p-CIP stab down: 7; MsrA act: -4; MT1-MMP act inh: 0; SKN-1 inh: 36*

Results for CN1/C(=C/C(=S)NC(=O)C2CCC2)C(C)(C)c2ccccc21 ?
MsrA inhibitor: 0; p-CIP stab down: 2; MsrA act: -1; MT1-MMP act inh: -17; SKN-1 inh: 41*

How did CC(=O)c1ccc(N2CCN(C(=O)C(=O)c3c(C)[nH]c4ccccc34)CC2)cc1 do in these assays?
MsrA inhibitor: 4.6*; p-CIP stab down: 0; MsrA act: -6; MT1-MMP act inh: 5; SKN-1 inh: 2

What do the screens show for `Cc1ccc(NC(=O)/C(=C\C=C\c2ccccc2)NC(=O)c2ccccc2)cc1`?
MsrA inhibitor: 4; p-CIP stab down: -16; MsrA act: -7; MT1-MMP act inh: -2; SKN-1 inh: 15

What do the screens show for `CN(C)CCCNC(=O)c1c(N)[nH]c(C(=O)c2ccc(Br)cc2)c1-c1ccc(Br)cc1`?
MsrA inhibitor: 0

Results for C[C@H]1CN(S(=O)(=O)C(C)(C)C)[C@@H](CCO)/C1=C\CCO ?
MsrA inhibitor: 1

Results for CN(C)S(=O)(=O)c1ccc(N2CCCC2)c(C(=O)NCc2cccc(C(F)(F)F)c2)c1 ?
MsrA inhibitor: 0; p-CIP stab down: -15; MsrA act: -3; MT1-MMP act inh: -6; SKN-1 inh: 47*

How did COc1ccc(C2CC(c3ccccc3)=NN2C(=O)c2cccs2)cc1 (stereo not drawn) do in these assays?
MsrA inhibitor: -1; p-CIP stab down: -3; MsrA act: -1; MT1-MMP act inh: -8; SKN-1 inh: 37*

Results for CC(C)C(=O)NC(=S)/C=C1/N(C)c2ccccc2C1(C)C ?
MsrA inhibitor: -1; p-CIP stab down: 6; MsrA act: -3; MT1-MMP act inh: -4; SKN-1 inh: 60

Results for C=CCN=C1NC(CCc2ccccc2)C(C(=O)OC)=C(C)N1C (stereo not drawn) ?
MsrA inhibitor: 1

Results for C=CCNC(=S)Nc1sc2c(c1C(=O)OCC)CCN(C(=O)OCC)C2 ?
MsrA inhibitor: 2; p-CIP stab down: -27; MsrA act: -11; MT1-MMP act inh: 0; SKN-1 inh: -1

How did c1ccc(Cn2c[n+](Cc3ccccc3)c3ccccc32)cc1 do in these assays?
MsrA inhibitor: 1; p-CIP stab down: -12; MsrA act: -1; MT1-MMP act inh: 1; SKN-1 inh: 35*

What do the screens show for `COCCNC(=O)CC(c1ccccc1)c1ccccc1`?
MsrA inhibitor: -1; p-CIP stab down: 0; MsrA act: 1; MT1-MMP act inh: 2; SKN-1 inh: 36*

Results for CCSc1n[nH]c(=S)s1 ?
MsrA inhibitor: -1; p-CIP stab down: -18; MsrA act: 8.5*; MT1-MMP act inh: 1; SKN-1 inh: 7

What do the screens show for `COc1ccccc1CCn1cnc(-c2ccc(F)cc2F)c1CC(C)C`?
MsrA inhibitor: 0

How did CCC(c1nc2ccccc2[nH]1)n1c(C)nc2ccccc21 (stereo not drawn) do in these assays?
MsrA inhibitor: -1

Results for CCOC(=O)Nc1ccc2c(COC(=O)C(NS(=O)(=O)c3ccc(Cl)cc3)C(C)O)cc(=O)oc2c1 (stereo not drawn) ?
MsrA inhibitor: 4.6*; MsrA act: -3; MT1-MMP act inh: -1; SKN-1 inh: 2
